Screens as filed in PubChem BioAssay.
FN deposition inh – fibronectin deposition inhibition; AH1F fibroblasts, Alexa488-fibronectin deposition fluorescence, overnight; inhibition, % at 12.6 µM; 0.086% of 350,000 active; AID 743247;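 active = mean inhibition across replicates of 30% or more, regardless of how many single replicates reach that level; inconclusive = mean under 30% yet at least half of replicates reach 30%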
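Assay system: AH1F fibroblasts assembling fluorescent fibronectin matrix; Amount: 10000 AH1F cells per well; Buffer or medium: DMEM, 2% serum; Probe or stimulus: Alexa488-fibronectin, 24 nM final in well; Doses: single compound dose, delivered by pin transfer; Incubation: 1 h adhesion, overnight exposure; Measured by: fluorescence 485/525 nm; Read-out: fibronectin deposition inhibition.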
Xi reactivation – reactivates the inactive X chromosome in mouse fibroblasts; XiGFP mouse fibroblasts, % GFP-positive cells imaging, 3 d; cells co-treated with 5-aza-dC sensitizer; scaled so ellipticine positive control = 100%; activation, % at 7.58 µM; 0.055% of 360,000 active; AID 743238;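 active = mean normalized replicate activation at least 10% and every replicate at or above 10%; inconclusive = only one of the two criteria met; inactive = mean below 10% and not all replicates reach 10%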
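Material: XiGFP fibroblasts, SV40-immortalized; Buffer or medium: DMEM containing 5-aza-dC; Compound dosing: single point; Times: 3 days compound exposure.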
CASP6 VEID inh – caspase-6 (human) enzyme inhibition; P55212; purified caspase-6, Z-VEID-R110 cleavage fluorescence; inhibition, % at 12.5 µM; 0.53% of 350,000 active;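 active = mean inhibition across replicates at least about 35%, with every replicate also reaching that limit, limit read from the data; inconclusive = only one of the two criteria met; inactive = neither criterion met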
Target sequence (P55212 24-179 limits assumed): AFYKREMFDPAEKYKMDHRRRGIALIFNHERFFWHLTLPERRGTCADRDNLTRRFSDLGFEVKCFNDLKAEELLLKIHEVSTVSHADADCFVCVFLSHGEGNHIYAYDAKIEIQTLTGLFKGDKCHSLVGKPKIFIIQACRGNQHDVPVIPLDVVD
Target sequence (P55212 194-293 limits assumed): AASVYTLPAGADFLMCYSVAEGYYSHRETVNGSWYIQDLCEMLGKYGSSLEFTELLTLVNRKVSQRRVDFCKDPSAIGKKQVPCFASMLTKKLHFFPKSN
DENV2 CPE rescue – inhibitors of DENV2 cytopathic effect; 1.7% of 350,000 active; CPE inhibition, % at 9.99 µM; AID 651640; DENV2-infected cells, cytopathic effect rescue, plate reader; in the data active = CPE inhibition above about 20%, passing the limit was not always enough; inconclusive = no clear call, values can overlap the other calls; tested in BHK-21 cells
CaV13 ICDI inh – Primary screen for inhibitors of IQ motif and Ca2+-dependent inactivation inhibitor domain binding in CACNA1D, Förster resonance energy transfer in living cells, … | 0.098% of 340,000 active | HEK cells, CFP/YFP FRET ICDI-IQ, plate reader, 10 min; percent FRET-ratio fall versus neutral wells | inhibition, % at 12.3 µM;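 active = mean replicate inhibition of at least 30% and at least 1% of replicates passing that level; inconclusive = only one of the two criteria is met; inactive = neither criterion is met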
Numbers stand for hits; – = inactive; ? = inconclusive; · = not tested or not shown; ! = a repeat was not active. In the library only some 2% were active in any assay of this set; here they are far more common.

SMILES	FN deposition inh	Xi reactivation	CASP6 VEID inh	DENV2 CPE rescue	CaV13 ICDI inh
Cn1cccc1CN1CCC[C@]2(N[C@H](c3ccccc3)[C@@H]3C(=O)N(Cc4ccccc4)C(=O)[C@@H]32)C1=O	–	–	–	41	–
CC(=O)N1Cc2cc(C(=O)NCC(F)(F)F)nc(-c3cccc(-c4cc5ccccc5o4)c3)c2[C@H]1CCO	–	–	–	25.5!	–
CC(C)NC(=O)N1Cc2cc(C(=O)NC3CCC3)nc(-c3cccc(-c4cccnc4)c3)c2[C@@H]1CCO	–	–	·	30.1	·
CCC(=O)N1[C@H](CO)[C@H](c2ccc(C3=CCCC3)cc2)[C@@H]1CNC1CCCCC1	–	–	·	·	·
O=C(CC(F)(F)F)N1C[C@H]2[C@@H](c3ccccc31)[C@@H](CO)N2C(=O)C1CCCCC1	–	–	–	–	·
Cc1ccc(-n2nc3c(=O)n(CCCC(=O)NCCc4ccccc4)nc(C)c3c2C)cc1	–	–	–	–	–
COc1ccc(CN(C)C[C@H]2Oc3c(NC(=O)c4nc5ccccc5s4)cccc3C(=O)N([C@@H](C)CO)C[C@@H]2C)cc1	·	–	–	–	·
CCC(=O)N1CCC2(CC1)Oc1ccc(Cl)cc1C(=O)C21CC(c2ccc(Cl)cc2)=NO1 (stereo not drawn)	–	–	–	90	–
C[C@H](CO)N1C[C@H](C)[C@@H](CN(C)S(C)(=O)=O)Oc2ccc(NC(=O)Nc3ccccc3)cc2C1=O	–	–	–	88!	–
COc1ccc(S(=O)(=O)N(C)C[C@@H]2OCCCC[C@@H](C)Oc3ccc(NS(=O)(=O)c4cccs4)cc3C(=O)N([C@@H](C)CO)C[C@H]2C)cc1	·	–	–	–	·
CO[C@@H]1CN(C)C(=O)c2ccc(NC(=O)C3CCOCC3)cc2OC[C@H](C)N(C(=O)c2ccccc2)C[C@@H]1C	·	–	·	–	·
CCC(=O)N1[C@@H](CO)[C@H](c2ccc(-c3ccc(C#N)cc3)cc2)C12CN(C(C)=O)C2	·	–	–	–	·
O=C(NC(=O)c1csnn1)Nc1ccccc1Cl	·	–	61.2	?	·
CC(=O)N1[C@@H]2c3cccc(=O)n3C[C@@H]2[C@@H](CO)[C@@H]1C(=O)NCc1ccccc1	·	–	·	·	·
Cc1cccc(N=[N+]([O-])c2cccc(C)n2)n1	–	–	–	27	–
N#Cc1c(N)[nH]c(C(=O)c2ccccc2)c1-c1ccc(Br)cc1	–	–	–	57	–
COc1ccc2c3c(n(C)c2c1)[C@H](CO)N(CC1CCOCC1)CC31CN(C(C)=O)C1	·	–	·	·	·
CN(C)CC(=O)Nc1ccc2c(c1)[C@@H]1C[C@H](CC(=O)NCc3ccccc3)O[C@@H](CO)[C@@H]1O2	–	–	–	–	·
CC(=O)NC(=S)Nc1ccc(NC(=S)NC(=O)/C=C/c2ccco2)cc1	–	–	–	–	–
COc1ccc(C#Cc2ccc3c(c2)[C@H]2[C@H](CCN2Cc2ccncc2)[C@@H](CO)N3)cc1	–	–	–	–	·
CC(C)C[C@@H](CN1CCCC1CN1C(=S)NC[C@@H]1Cc1ccc(O)cc1)N1C[C@H](Cc2ccc(O)cc2)N(CC2CCCCCC2)C1=S (stereo partly drawn)	·	–	–	41	–
O=C(c1ccccn1)N1CC(=O)N2[C@H](CO)[C@@H](c3ccc(-c4cccc(F)c4)cc3)[C@H]2C1	·	–	–	–	·
CC(NC(=O)CN1CCOCC1)c1ccccc1 (stereo not drawn)	–	–	–	–	–
C[C@@H]1CN([C@@H](C)CO)S(=O)(=O)c2ccc(C3=CCCCC3)cc2O[C@H]1CN(C)C(=O)C1CCC1	·	–	–	–	·
COc1ccc(S(=O)(=O)Nc2ccc3c(c2)C(=O)N([C@H](C)CO)C[C@H](C)[C@H](CN(C)S(=O)(=O)c2ccccc2)OCCCC[C@H](C)O3)cc1	·	–	–	?	·
SMILES	FN deposition inh	Xi reactivation	CASP6 VEID inh	DENV2 CPE rescue	CaV13 ICDI inh
CC(C)NC(=O)N(C)C[C@@H]1Oc2ccc(N(C)C)cc2CC(=O)N(C)C[C@@H]1C	–	–	·	·	·
Cc1ccc(Cc2c(-c3ccc(C)cc3)nc3ccc(Cl)cn23)cc1	–	–	–	24.6	–
CCCN1[C@H](C(=O)OC)[C@@H](CO)[C@@H]2Cn3c(ccc(C4=CCCC4)c3=O)[C@@H]21	·	–	–	84	·
CC(C)NC(=O)Nc1cccc2c1O[C@H](CN(C)C(=O)Nc1ccccc1)[C@H](C)CN([C@H](C)CO)C2=O	–	–	–	42	·
OCC[C@H]1C[C@@H](O)[C@H](O)[C@@]2(CCCO2)O1	–	–	–	59	–
O=C(COC(=O)c1cc(S(=O)(=O)N2CCCCC2)ccc1N1CCOCC1)c1ccccc1Cl	–	–	–	?	64.1
O=C(Nc1ccccc1)C1=C[C@@H](c2ccc(C(F)(F)F)cc2)C[C@@H](OCCCCO)O1	–	–	–	46!	–
CC(C)Oc1ccc(S(=O)(=O)N2CCOCC2)cc1NC(=O)c1cc([N+](=O)[O-])ccc1N1CCOCC1	–	–	–	72.1	·
O=C(c1cccnc1)N1CC(=O)N2[C@H](C1)[C@@H](c1ccc(-c3ccccc3F)cc1)[C@@H]2CO	–	–	–	35	·
COc1cc(F)cc(C2=CC(=O)C[C@H](c3ccc(F)cc3)C2)c1	–	–	–	26	–
O=C1C=C(c2cc(Cl)cc(Cl)c2)C[C@@H](c2ccc3c(c2)OCO3)C1	–	–	–	28	–
CN(C)C(=O)[C@@H]1[C@@H](CO)[C@@H]2Cn3c(ccc(C4=CCCCC4)c3=O)[C@H]1N2C	·	–	–	–	·
CCC(C)N(C(=O)CSc1nnc(-c2cccs2)n1C1CC1)C1CCS(=O)(=O)C1 (stereo not drawn)	–	–	–	–	–
O=C([C@@H]1[C@@H](CO)[C@@H]2Cn3c(cccc3=O)[C@H]1N2CC1CCCC1)N1CCCCC1	·	–	–	–	·
Cc1cccnc1C(NC(=O)C1CCN(CCCc2ccccc2)CC1)c1ccc(Cl)cc1 (stereo not drawn)	–	–	–	20.2	–
CC(=O)N(C)c1ccc(NC(=O)Cc2cccs2)cc1	–	–	37.5	–	–
CC(C)NC(=O)c1cc2c(=O)n3ccccc3nc2s1	–	–	–	–	–
O=C(C1CCCC1)N1C[C@@H]2[C@H](c3ccccc31)[C@@H](CO)N2C(=O)Cc1ccccn1	–	–	–	34	·
CC(C)NC(=O)N(C)C[C@H]1OCCCC[C@H](C)Oc2ccc(NC(=O)c3ccccc3)cc2C(=O)N([C@@H](C)CO)C[C@H]1C	·	–	–	–	·
CC(C)NC(=O)N(C)C[C@@H]1Oc2ccc(N(C)C)cc2CC(=O)N(C)C[C@H]1C	–	–	·	·	·
CC(C)CC#Cc1cnc2c(c1)C(=O)N([C@H](C)CO)C[C@H](C)[C@H](CN(C)C(=O)C1CCOCC1)O2	·	–	–	–	·
CCCN1[C@H](CO)[C@H](c2ccc(C#Cc3ccccc3)cc2)[C@@H]1CNC1CCCC1	–	–	–	–	·
C[C@H]1CCCCO[C@H](CN(C)Cc2ccccc2)[C@@H](C)CN([C@@H](C)CO)C(=O)c2cc(NS(=O)(=O)c3ccc(F)cc3)ccc2O1	–	–	–	29	·
O=C(Cc1ccccc1)N1C[C@H]2[C@@H](c3ccccc31)[C@@H](CO)N2C(=O)c1cccc(F)c1	·	–	–	37	·
